≈ marks a conversion by molar mass, not a printed value.
Key:
Staphylococcus aureus [1] = experiment: Antimicrobial activity against Staphylococcus aureus CB812 harboring rpo B H481Y and gyrA S84L mutant genes by broth microdilution method; format: functional
Procedure, shortened: (§1)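 CLSI broth microdilution MIC in cation-adjusted Mueller-Hinton (MHII) broth supplemented with 0.002% (vol/vol) polysorbate 80, included to limit compound loss to plastic surfaces.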

Staphylococcus aureus [2] = experiment: Antimicrobial activity against Staphylococcus aureus CB809 harboring rpoB H481Y and parC S80F mutant genes by broth microdilution method
Staphylococcus aureus [3] = experiment: Antimicrobial activity against Staphylococcus aureus CB811 harboring quinolone-resistant gyrA S84L mutant gene by broth microdilution method; format: functional; procedure, shortened: as §1
Staphylococcus aureus [4] = experiment: Antimicrobial activity against Staphylococcus aureus CB815 harboring rpoB H481Y, gyrA S84L and parC S80F mutant genes by broth microdilution method
Staphylococcus aureus [5] = experiment: Antimicrobial activity against Staphylococcus aureus CB814 harboring fluoroquinolone-resistant gyrA S84L and parC S80F mutant genes by broth microdilution method; format: functional; procedure, shortened: as §1
Staphylococcus aureus [6] = experiment: Antimicrobial activity against Staphylococcus aureus CB370 harboring rifampin-resistant rpoB H481Y mutant gene by broth microdilution method; format: functional; procedure, shortened: as §1
Staphylococcus aureus [7] = experiment: Antimicrobial activity against Staphylococcus aureus CB808 harboring quinolone-resistant parC S80F mutant gene by broth microdilution method; format: functional; procedure, shortened: as §1
Staphylococcus aureus [8] = experiment: Antimicrobial activity against Staphylococcus aureus CB190 by broth microdilution method; format: functional
Staphylococcus aureus [9] = experiment: Activity at Staphylococcus aureus wild-type GyrA
Procedure, shortened: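 Recombinant S. aureus gyrase (wild-type GyrA with His-tagged GyrB; 250 U per μg). SDS/proteinase K stop. Gel quantitation of linear cleavage product gave CC50, the mean of two or more assays.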

Staphylococcus aureus [10] = experiment: Activity at Staphylococcus aureus wild-type DNA topoisomerase 4 subunit ParC
Procedure, shortened: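 Recombinant S. aureus topoisomerase IV (wild-type ParC with ParE; specific activity 25 to 30 U per μg). Stopped with SDS/proteinase K. Linear DNA quantified on gel; CC50 is the mean of two or more assays.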

Staphylococcus aureus [11] = experiment: Activity at Staphylococcus aureus DNA topoisomerase 4 subunit ParC S80F mutant
[12] = system: DNA gyrase subunit A (Staphylococcus aureus), P20831 [S84L]; experiment: Activity at Staphylococcus aureus wild-type GyrA S84L mutant

| SMILES | MIC (Staphylococcus aureus [1]) [µg/mL] | MIC (Staphylococcus aureus [2]) [µg/mL] | MIC (Staphylococcus aureus [3]) [µg/mL] | MIC (Staphylococcus aureus [4]) [µg/mL] | MIC (Staphylococcus aureus [5]) [µg/mL] | MIC (Staphylococcus aureus [6]) [µg/mL] | MIC (Staphylococcus aureus [7]) [µg/mL] | MIC (Staphylococcus aureus [8]) [µg/mL] | CC50 (Staphylococcus aureus [9]) [µM] | CC50 (Staphylococcus aureus [10]) [µM] | CC50 (Staphylococcus aureus [11]) [µM] | CC50 [12] [µM] |
| --- | --- | --- | --- | --- | --- | --- | --- | --- | --- | --- | --- | --- |
| C[C@H]1COc2c(N3CCN(C)CC3)c(F)cc3c(=O)c(C(=O)O)cn1c23.C[C@H]1COc2c(N3CCN(C)CC3)c(F)cc3c(=O)c(C(=O)O)cn1c23.O [LEVOFLOXACIN] | 0.25 | 1 | 0.25 | 8 | 8 | 0.25 | 1 | 0.25 |  |  |  |  |
| Cc1c(N2CC[C@@H](N)C2)c(F)cn2c(=O)c(C(=O)O)cc(C3CC3)c12 | 0.03 (≈ 0.0869 µM) | 0.03 (≈ 0.0869 µM) | 0.03 (≈ 0.0869 µM) | 0.25 (≈ 0.724 µM) | 0.5 (≈ 1.45 µM) | 0.015 (≈ 0.0434 µM) | 0.03 (≈ 0.0869 µM) | 0.015 (≈ 0.0434 µM) | 0.09 | 0.06 | 1.1 | 0.9 |
| COc1c(N2CCNC(C)C2)c(F)cc2c(=O)c(C(=O)O)cn(C3CC3)c12 (configuration not stated) [GATIFLOXACIN] | 0.12 (≈ 0.32 µM) | 0.25 (≈ 0.666 µM) | 0.12 (≈ 0.32 µM) | 8 (≈ 21.3 µM) | 8 (≈ 21.3 µM) | 0.06 (≈ 0.16 µM) | 0.25 (≈ 0.666 µM) | 0.06 (≈ 0.16 µM) | 0.7 | 0.22 | 13 | 18 |

Reference: ChEMBL document CHEMBL1275434, “In vitro evaluation of CBR-2092, a novel rifamycin-quinolone hybrid antibiotic: studies of the mode of action in Staphylococcus aureus” (Antimicrob Agents Chemother, 2008)
